Experimental data from article PMC7658073 (Clinical Pharmacokinetics, 2020).
Like-named read-outs stand apart in the source and are kept apart here. Marks after values point to notes of the source that are not given here.

Columns and labels:
[1] = target: T1, UGT1A9 (Homo sapiens, UniProt O60656); test: Inhibitory potency towards UGT isoforms: UGT1A9; type: in vitro ADME
T1 sequence (O60656 26-530): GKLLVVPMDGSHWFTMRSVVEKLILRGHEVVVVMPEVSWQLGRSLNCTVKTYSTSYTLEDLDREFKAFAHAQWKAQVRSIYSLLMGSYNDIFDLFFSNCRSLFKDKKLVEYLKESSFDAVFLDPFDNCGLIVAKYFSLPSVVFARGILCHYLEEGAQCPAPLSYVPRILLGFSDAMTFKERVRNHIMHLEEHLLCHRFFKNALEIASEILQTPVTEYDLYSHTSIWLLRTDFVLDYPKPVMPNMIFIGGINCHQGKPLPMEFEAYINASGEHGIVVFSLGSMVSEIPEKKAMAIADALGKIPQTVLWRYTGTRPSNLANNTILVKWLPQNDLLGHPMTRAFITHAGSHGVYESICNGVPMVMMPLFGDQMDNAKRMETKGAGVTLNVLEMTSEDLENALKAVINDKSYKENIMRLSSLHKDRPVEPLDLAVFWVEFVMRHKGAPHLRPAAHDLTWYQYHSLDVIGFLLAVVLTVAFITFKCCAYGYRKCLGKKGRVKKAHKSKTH

[2] = Phase I DDI study with mefenamic acid; type: in vivo, human
[3] = Human mass balance study; type: in vivo; conditions: 14C-labeled vericiguat 5 mg oral
Procedure, shortened: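 Open-label, non-randomized, non-placebo-controlled study in six healthy male volunteers. Single oral solution of 5 mg [14C]-labelled test compound given fasting. Urine and feces collected up to 336 h and total radioactivity measured as % of dose, summarized descriptively as mean (range). Plasma components expressed as share of total radioactivity AUC.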

[4] = target: T2, UGT1A1 (Homo sapiens, UniProt P22309); test: Inhibitory potency towards UGT isoforms; type: in vitro ADME
T2 sequence (P22309 26-533): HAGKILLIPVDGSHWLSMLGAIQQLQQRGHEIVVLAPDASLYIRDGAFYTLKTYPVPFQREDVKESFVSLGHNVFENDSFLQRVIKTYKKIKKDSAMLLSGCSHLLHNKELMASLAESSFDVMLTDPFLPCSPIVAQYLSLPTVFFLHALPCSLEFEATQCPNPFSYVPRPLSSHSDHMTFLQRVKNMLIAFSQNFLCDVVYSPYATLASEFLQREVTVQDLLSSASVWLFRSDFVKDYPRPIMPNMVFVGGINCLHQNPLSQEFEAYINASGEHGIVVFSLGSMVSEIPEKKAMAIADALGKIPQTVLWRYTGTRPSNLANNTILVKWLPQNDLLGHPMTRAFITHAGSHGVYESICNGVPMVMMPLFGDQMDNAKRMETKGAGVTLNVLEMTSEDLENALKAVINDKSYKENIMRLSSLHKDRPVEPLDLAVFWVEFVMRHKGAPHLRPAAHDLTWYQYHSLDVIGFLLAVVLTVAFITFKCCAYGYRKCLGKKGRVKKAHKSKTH

[5] = ref data on file, cited from earlier work
[6] = target: T3, OAT1 (Homo sapiens, UniProt Q4U2R8); test: Inhibitory potency towards OAT1; type: in vitro ADME
T3 sequence (Q4U2R8 1-563): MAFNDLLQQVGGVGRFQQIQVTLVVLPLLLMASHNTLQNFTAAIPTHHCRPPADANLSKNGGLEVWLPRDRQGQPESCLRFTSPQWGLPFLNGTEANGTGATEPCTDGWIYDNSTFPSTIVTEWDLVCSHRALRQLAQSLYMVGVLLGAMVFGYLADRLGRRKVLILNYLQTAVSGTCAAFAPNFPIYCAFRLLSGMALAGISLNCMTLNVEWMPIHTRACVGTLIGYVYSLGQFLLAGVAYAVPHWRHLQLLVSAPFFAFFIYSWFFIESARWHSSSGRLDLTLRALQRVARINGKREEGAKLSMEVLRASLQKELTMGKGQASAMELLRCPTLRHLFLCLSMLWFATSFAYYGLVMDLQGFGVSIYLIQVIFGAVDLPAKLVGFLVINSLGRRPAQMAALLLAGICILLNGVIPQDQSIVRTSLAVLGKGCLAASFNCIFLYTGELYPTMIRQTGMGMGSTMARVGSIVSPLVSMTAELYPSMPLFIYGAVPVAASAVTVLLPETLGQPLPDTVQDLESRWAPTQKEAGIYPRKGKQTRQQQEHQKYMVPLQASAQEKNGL

[7] = target: T4, OATP1B1 (Homo sapiens, UniProt Q9Y6L6); test: Inhibitory potency towards OATP1B1; type: in vitro ADME
T4 sequence (Q9Y6L6 1-691): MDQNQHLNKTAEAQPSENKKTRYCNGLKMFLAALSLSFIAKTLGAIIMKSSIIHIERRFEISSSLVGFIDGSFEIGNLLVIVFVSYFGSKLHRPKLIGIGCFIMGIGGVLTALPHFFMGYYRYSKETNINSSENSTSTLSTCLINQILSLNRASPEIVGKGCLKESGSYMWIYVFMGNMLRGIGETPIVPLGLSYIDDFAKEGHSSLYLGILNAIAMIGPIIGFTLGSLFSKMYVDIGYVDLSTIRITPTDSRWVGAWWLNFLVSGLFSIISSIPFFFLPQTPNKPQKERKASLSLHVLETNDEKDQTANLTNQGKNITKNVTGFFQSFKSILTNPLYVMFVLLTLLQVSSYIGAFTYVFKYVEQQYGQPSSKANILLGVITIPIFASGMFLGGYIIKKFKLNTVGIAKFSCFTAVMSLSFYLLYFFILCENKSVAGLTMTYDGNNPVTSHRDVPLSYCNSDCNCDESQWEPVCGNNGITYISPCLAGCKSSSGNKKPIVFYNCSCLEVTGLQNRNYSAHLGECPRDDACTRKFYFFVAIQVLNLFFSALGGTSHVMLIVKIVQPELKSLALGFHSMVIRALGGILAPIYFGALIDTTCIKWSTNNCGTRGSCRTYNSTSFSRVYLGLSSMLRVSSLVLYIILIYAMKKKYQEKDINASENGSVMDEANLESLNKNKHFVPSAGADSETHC

[8] = with mefenamic acid vs vericiguat 2.5 mg SD alone, fed
[9] = % of dose, listed as vericiguat
[10] = following a 10-mg dose once daily

## COC(=O)Nc1c(N)nc(-c2nn(Cc3ccccc3F)c3ncc(F)cc23)nc1N [Vericiguat]
[1]
  IC50: 10.6 µM
  Ki: 6.6 µM
[2]; inhibition of UGT1A9 by mefenamic acid
  Increase in AUC of vericiguat: 20%
[2]; [8]
  AUC of vericiguat, point estimate of treatment ratio: 1.197
  Cmax of vericiguat, point estimate of treatment ratio: 0.967
[3]
  Share of total radioactivity AUC in human plasma: 27%
[3]; % of dose
  Excretion in feces (range): 42.6 (38.3–46.5) %
  Excretion in urine (range): 9.0 (6.1–16.1) %
  Total excretion of analyte (urine plus feces) (range): 51.6 (46.0–62.6) %
[3]; [9]
  Excretion in feces (range): 43%
  Excretion in urine (range): 9.0%
[3]; % of dose, mean (range)
  Radioactivity excreted via feces: 45.2 (40.1–49.9) %
  Radioactivity excreted via urine: 53.1^b (49.9–56.1) %
[4]
  IC50: > 50 µM
[5]; [10]
  Projected unbound inlet Cmax: 30 nM
  Unbound Cmax: approximately 0.02 µM
[5]; multiple-dose oral 10 mg once daily in patients with HFrEF
  Unbound Cmax: approximately 0.02 µM
[5]; read-out: Total Cmax, following a 10-mg dose once daily
  Cmax: ~800 nM
[6]
  IC50: > 5 µM
[7]
  IC50: ~16 µM
